Screens as filed in PubChem BioAssay.
Hits are enriched below; roughly 1.3% of the tested compounds scored in any of these assays.
HKDC1 inhibitor – HKDC1 (human) hexokinase inhibition | hit rate 0.16% among 340,000 | recombinant HKDC1, G6PDH/diaphorase resazurin coupled fluorescence | inhibition, % at 20 µM | Q2TB90;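 active means inhibition above about 35% when tested at 20 µM, limit read from the data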;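 further: plate controls were DMSO wells with enzyme for no effect and DMSO wells lacking enzyme for full effect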
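Material: recombinant HKDC1 hexokinase; Amount: HKDC1 at 5 µg/mL; Medium: Tris pH 8.0 buffer with MgCl2, Tween-20, BSA, BME; Schedule: 90 min reaction incubation at room temperature, dark; Technique: coupled resazurin fluorescence, excitation 525 nm, emission 613 nm.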
PfGluPho inh – PfG6PD (Plasmodium falciparum) enzyme inhibition | PfGluPho enzyme, NADPH resazurin-diaphorase fluorescence | inhibition, % at 20 µM | hit rate 0.78% among 350,000 | AID 504690;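 active means inhibition reaching at least a set limit at 20 µM in the primary screen, cut at about 59% in these data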;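 further: 0% = DMSO wells with substrate and 100% = DMSO wells lacking glucose-6-phosphate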
G6PDH counter – inhibits Leuconostoc G6PDH, flagging false hits in G6PDH-based assays. Purified L. mesenteroides G6PDH, diaphorase/resazurin coupled fluorescence, 45 min. inhibition, % at 5 µM. hit rate 0.12% among 200,000. AID 1020; in the data active means inhibition above about 50%
Diaphorase inh – inhibits diaphorase or chemically oxidizes, flagging diaphorase assay artifacts. AID 1217. hit rate 0.69% among 190,000. inhibition, % at 20 µM. diaphorase resazurin-to-resorufin fluorescence, NADH, 16 min; bacterial (C. kluyveri) enzyme, not human;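 active means primary screen inhibition at 20 µM above a set limit, cut at about 50% in these data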;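 further: plate controls were DMSO with full reaction for no effect and wells lacking NADH for full effect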
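Benchmarks: positive control wells lacking NADH, neutral wells with DMSO only. System: bacterial diaphorase enzyme (C. kluyveri). Input: 0.14 U/mL diaphorase, enzyme working solution. Detection: resorufin fluorescence, excitation 544 nm, emission 590 nm. Times: 16-min room-temperature incubation before reading.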
Tb hexokinase – blocks Trypanosoma brucei hexokinase 1 activity | recombinant TbHK1, G6PDH-coupled NADH A340 | inhibition, % at 10 µM | hit rate 0.11% among 220,000 | AID 1430;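 active means inhibition of 50% or more in the single-dose primary screen; inactive means inhibition below 50%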
PfG6PD confirm – PfG6PD inhibition, single-dose confirmed | shares compounds with PfGluPho inh | inhibition, % at 20 µM | recombinant PfGluPho, NADPH-diaphorase-resazurin fluorescence | hit rate 34% among 2,400;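 active means inhibition of at least 50% at 20 µM in any single replicate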;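 further: 0% = DMSO with substrate and 100% = DMSO lacking glucose-6-phosphate substrate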
Diaphorase 10uM – counter-screen for P. falciparum G6PD inhibitors: diaphorase inhibitors, oxidizers | hit rate 39% among 820 | inhibition, % at 20 µM | AID 504862 | shares compounds with PfGluPho inh | diaphorase-coupled resazurin reduction, fluorescence, NADPH 10 uM;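 active means average inhibition reaching 50% or more with the compound at 20 µM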;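 further: resorufin red fluorescence formed as diaphorase reduces resazurin using NADPH; 0% = DMSO with enzyme and 100% = DMSO without enzyme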
Diaphorase 30uM – counter-screen for P. falciparum G6PD inhibitors: diaphorase inhibitors, oxidizers | inhibition, % at 20 µM | hit rate 29% among 820 | shares compounds with PfGluPho inh | AID 504863 | Diaphorase/resazurin coupled assay, resorufin fluorescence, 30 uM NADPH;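 active means inhibition averaging 50% or more, tested at 20 µM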;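 further: 0% = DMSO with enzyme and 100% = DMSO wells lacking diaphorase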
Numbers without * were called inactive; . = no result shown.

SMILES	HKDC1 inhibitor	PfGluPho inh	G6PDH counter	Diaphorase inh	Tb hexokinase	PfG6PD confirm	others
Oc1ccc(N2CCN(C(c3ccncc3)c3nnnn3C3CCCC3)CC2)cc1 (centres undefined)	-9	42	17	32	-6	.
Cc1nc2[nH]c(=S)[nH]c(=O)c2nc1C	-5	18	.	.	.	.
CCCCCCCN1C=CC(=O)CC1	-4	-1	.	.	-42	.
COc1cccc(Nc2cc(C)c3ccccc3n2)c1	-2	61*	.	.	.	-10
O=C(Nc1nnc(S(=O)(=O)N2CCOCC2)s1)c1ccccc1	2	63*	.	.	.	31
CN1C(=O)c2ccc(NC(=O)c3c(C(=O)O)cccc3[N+](=O)[O-])cc2C1=O	-6	11	.	.	.	.
CSc1cnn(-c2ccccc2)c(=O)c1SC	4	2	4	5	-9	.
CC(=O)C1=NOC(CNC(=O)c2c(-c3ccccc3Cl)noc2C)C1 (centres undefined)	-5	1	2	8	-5	.
COc1ccc2[nH]cc(CCNC(=O)c3ccc4ccccc4n3)c2c1	4	62*	.	.	.	40
Cc1ccc(CN2CCSc3ccc(C(=O)N4CCN(c5ncccn5)CC4)cc32)cc1	19	-5	11	19	-5	.
COc1cccc2c3cccc(OC)c3c3[nH]cnc3c12	8	68*	.	.	.	33
COc1cc(NCCCCCCN)c2ncccc2c1OC	20	90*	.	.	.	46
O=c1ccn(-c2cccc(C(F)(F)F)c2)nc1-c1ccn(-c2cccc(Cl)c2)n1	1	87*	2	19	-10	67*	Diaphorase 10uM=61*;Diaphorase 30uM=57*
CC1(C)Cc2nc3oc4c(=O)n(CC(=O)Nc5cccc(Cl)c5)cnc4c3cc2CO1	-6	-13	.	.	-5	.
O=C(CSc1nc2ccccc2[nH]1)NC1CCCc2ccccc21 (centres undefined)	2	64*	-7	10	-1	57*	Diaphorase 10uM=42;Diaphorase 30uM=40
CCOc1cc(N2CCOCC2)c(OCC)cc1NC(=O)CN1CCC(Cc2ccccc2)CC1	2	23	-15	25	-15	.
COC(=O)CCC(=O)OC1(C)C(=O)C=C2C=C(C3CC3)N(CCCOC(C)C)C=C2C1=O (centres undefined)	20	68*	.	.	-38	23
COC(=O)c1cc2ccccc2c([N+](=O)[O-])c1O	1	1	.	.	.	.
CC(C)(C)c1ccc(S(=O)(=O)/N=C2\C=C(NS(=O)(=O)c3ccccc3)C(=O)c3ccccc32)cc1	27	5	.	.	.	.
Cc1cc(C)c(NC(=S)NCC2CCN(C(C)c3ccccc3)C2)c(C)c1 (centres undefined)	-9	84*	1	6	1	76*	Diaphorase 10uM=0;Diaphorase 30uM=-3
CCNC(=O)c1sc(=S)n(CC)c1N	-9	12	7	1	-31	.
CC(=NNC(=S)Nc1ccccc1)c1ccccn1	.	32	.	.	.	.
O=C(CNC(=O)c1cccs1)OCC(=O)c1ccc([N+](=O)[O-])cc1	-1	68*	10	-2	7	49*	Diaphorase 10uM=-8;Diaphorase 30uM=-10
CCCCn1c(N)c(N(CCOC)C(=O)COC(=O)c2cc(CC)c(C)s2)c(=O)[nH]c1=O	-3	3	.	.	.	.
CCOC(=O)C1CCN(c2c(C(=O)c3ccccc3)cnc3ccc(CC)cc23)CC1	3	17	15	10	-1	.
SMILES	HKDC1 inhibitor	PfGluPho inh	G6PDH counter	Diaphorase inh	Tb hexokinase	PfG6PD confirm	others
Cc1cccc(NC(=O)CSc2nnc(-c3ccco3)c(-c3ccco3)n2)c1	10	27	24	49	-17	.
COc1cccc(/C=N/NC(=O)c2c(C)nc3ccc(Br)cn23)c1O	-20	-15	-6	22	1	.
Cn1cc(-c2ccccc2C(N)=O)c(=O)c2cc(Cl)ccc21	-2	13	1	4	-10	.
Cc1cccc(OCC(=O)N/N=C/c2cc([N+](=O)[O-])ccc2N2CCOCC2)c1	0	118*	-1	26	24	68*	Diaphorase 10uM=57*;Diaphorase 30uM=59*
Cc1ccc(-n2c(N)c(C(=O)NCc3ccco3)sc2=S)cc1	0	59	3	16	-22	.
Cc1ccc(Cc2c(-c3ccc(C)cc3)nc3cc(C)ccn23)cc1	.	63*	.	.	.	6
Cc1c(Br)c(=O)oc2c(Br)c(O)ccc12	0	1	0	5	-7	.
CN(C)S(=O)(=O)c1ccc2[nH]cc(/C=C/c3nc4ccccc4c(=O)n3-c3ccccc3)c2c1	-4	5	13	20	-6	.
CC1CN(C(=O)COC(=O)CSc2ccc([N+](=O)[O-])cc2)CC(C)O1 (centres undefined)	0	60*	.	.	.	-4
CSCCC(NS(=O)(=O)c1ccc(Cl)cc1)C(=O)OCC(=O)c1c(C)[nH]c2ccccc12 (centres undefined)	-3	9	7	28	5	.
CC(=O)c1ccc(OCC(O)CN(C)CCOc2ccc(Br)cc2)cc1 (centres undefined)	-6	4	.	.	.	.
NC(=O)N/N=C/c1ccc(-n2nncc2-c2ccc(Cl)cc2)cc1	-1	77*	.	.	.	50*	Diaphorase 10uM=48;Diaphorase 30uM=50
O=C(CN1CCN(c2ccc(F)cc2)CC1)Nc1ccc2c(c1)OCCO2	-1	-2	.	.	.	.
CCCCN(Cc1cc2cc(C)ccc2[nH]c1=O)C(=O)c1ccccn1	-5	26	.	.	-24	.
CO/N=C/c1ccc(Oc2ccc([N+](=O)[O-])cc2[N+](=O)[O-])c(OC)c1	-2	94*	10	9	2	44
CCN(CC)S(=O)(=O)c1cccc(C(=O)N/N=C/c2ccc(O)c(O)c2O)c1	2	66*	10	80*	19	71*	Diaphorase 10uM=76*;Diaphorase 30uM=86*
O=C(CCc1ccc(O)c(O)c1)N/N=C/c1ccc2c(c1)OCO2	5	62*	.	.	.	34
COc1ccc(NC(=O)CN2CCCN(S(=O)(=O)c3ccc(F)cc3)CC2)cc1	-9	0	-8	12	-4	.
Fc1ccc(-[n+]2nc(Nc3ccccc3)sc2-c2c3ccccc3cc3ccccc23)cc1	4	132*	.	.	.	82*	Diaphorase 10uM=78*;Diaphorase 30uM=60*
CN(Cc1cccnc1)C(=O)CC1C(=O)NCCN1Cc1ccc(-c2ccccc2)cc1 (centres undefined)	-4	10	2	24	-2	.
CN1CCN(c2cc3c(c4c2[nH]c2ccccc24)C(=O)CC(C)(C)C3)CC1	8	26	3	24	-12	.
O=C(Nc1ccc(Nc2ccccc2)cc1)c1ccc(Cl)cc1	-2	21	.	.	.	.
COCCOCCn1c(/C=C/c2ccccc2)nc2ccccc21	-12	63*	-4	11	-48	40
O=C(CCSCCC(=O)NN=Cc1ccc(F)cc1)NN=Cc1ccc(F)cc1	-8	16	.	.	.	.
CC1=C(n2ccnc2)CCC1=O	-6	-4	.	.	.	.
O=C(NC1=C(Nc2ccc(Cl)cc2)C(=O)c2ccccc2C1=O)c1ccccc1	5	45	43	33	-1	.
Cc1noc(C)c1C(=O)N1CC(C)OC(C)C1 (centres undefined)	-8	-8	-1	15	-3	.
Fc1cccc(Cl)c1CNc1ccc(N2CCCC2)cc1	9	106*	22	79*	-1	87*	Diaphorase 10uM=2;Diaphorase 30uM=2
Nc1ccccc1SCc1csc(-c2ccc(Cl)cc2)n1	-1	60*	.	.	-10	5
